Reference: paper PMC4090259 (Stem cell research, 2014)
Read-outs that look alike come from different tables or passages of the source. Each block holds one compound with its values, some of them ahead of it.

Tests used:
[1] = test system: ReNcell VM differentiated progeny (astrocytic phenotype); assay type: cell-based, human
[2] = test system: ReNcell CX neural progenitor cell line; settings: cited from earlier work
ReNcell VM cells [3] = experiment: Cytotoxicity in 2D ReNcell VM cultures, 96-well plate format; assay type: cell-based; settings: Homo sapiens
In short: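 Human neural stem cells seeded at 5,000 cells/well and left to attach for at least 5 h. Doses made by 4-fold serial dilution from the highest dose, each holding 0.5% DMSO vehicle. Viability read by MTT: 2.5 mg/ml MTT solution added, 3 h under culture conditions, supernatant removed, formazan dissolved in DMSO, absorbance at 590 nm with 690 nm reference.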

ReNcell VM cells [4] = assay type: cell-based, human
[5] = test system: various cancer cell lines; settings: literature values for various cancer cell lines; ref Chauffert & Dimanche-Boitrel 1998; Lee et al. 2008; Meli et al. 2012; cited from earlier work
Hep3B = settings: when P450 metabolism was absent; ref Lee et al. 2008; cited from earlier work

IC50 ([1]; Homo sapiens, ReNcell VM): 60 µM | IC50 (ReNcell VM cells [4]; Homo sapiens, ReNcell VM): 2000 µM
Structure (SMILES): C[C@@H]1C[C@H]2[C@@H]3CCC4=CC(=O)C=C[C@]4(C)[C@@]3(F)[C@@H](O)C[C@]2(C)[C@@]1(O)C(=O)CO [Dexamethasone, dexamethasone]
effect on viability ([2]; concentrations of up to 100 μM, ref Breier et al. 2008b): negligible effect on viability | IC50 (ReNcell VM cells [3]): 215 µM

Structure (SMILES): O=c1[nH]cc(F)c(=O)[nH]1 [5-Fluorouracil, 5-fluorouracil]
IC50 [5]: 1 to 85 µM | effect on proliferation and viability ([2]; non-differentiated, 2D well plate, after 24 h of incubation with the drug, ref Breier et al. 2008a): inhibited proliferation without affecting viability

IC50 (ReNcell VM cells [4]; Homo sapiens, ReNcell VM): 2400 µM
Structure (SMILES): CC(=O)Nc1ccc(O)cc1 [Acetaminophen, acetaminophen]
toxicity (Hep3B): non-toxic | viability of the cells below the hepatotoxic range of concentrations ([1]; differentiated progeny, concentrations below ~0.2 – 1 mM): remains unaffected | IC50 (ReNcell VM cells [3]): 1760 µM | viability of the cells below the hepatotoxic range of concentrations (ReNcell VM cells [4]; hNSC line, concentrations below ~0.2 – 1 mM): remains unaffected

Structure (SMILES): [Cl][Cd][Cl] [CdCl, cadmium chloride hydrate]
IC50 (ReNcell VM cells [4]; Non-differentiated, 3D alginate microarray, 24 h exposure + 48 h in medium): 7.36 µM
